Bioassay records from PubChem BioAssay.
aDG glyco up = increases alpha dystroglycan glycosylation; Pro5-aDG cells, alpha-DG glycosylation AlphaScreen (IIH6); 0% Pro5, 100% B10-LARGE cell signal; activation, % at 10 µM; 360,000 compounds, 0.22% hits; AID 624168;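 active means activation of at least 8% versus controls, or a plate z-score of at least 8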;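 further: Pro5 are CHO cells carrying HIG-tagged alpha-DG that lacks glycosylation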
GASC-1 inh = inhibitors of human GASC-1 (JMJD2C) demethylase | Q9H3R0 | GST-JMJD2C(1-420) H3K9me3 demethylation, DELFIA europium | inhibition, % at 2.35 µM | 330,000 compounds, 0.069% hits;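 active means more than half of a compound's replicate wells show inhibition beyond 50%, single wells judged on their own value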;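 further: signal counts dimethyl H3K9 product captured on neutravidin plate; 0% = median of DMSO wells and 100% = 0.3 times that DMSO median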
NPR1 activator = GC-A (human) enzyme activation | 370,000 compounds, 0.14% hits | activation, % at 10 µM | P16066 | HEK293 GC-A cells, cGMP TR-FRET, EC30 ANP; 0% at EC30 ANP, 100% saturating ANP | AID 1671463; in the data active means activation above about 40%
Hep lipid drop = hepatic lipid droplet formation modulation. AML12 mouse hepatocytes, oleate lipid droplets, BODIPY imaging. AID 1656. 240,000 compounds, 0.4% hits. inhibition, % at 6.5 µM;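 active means lipid droplet intensity inhibited by at least 50%, with more than 500 cells counted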
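Material – mouse AML12 hepatocyte cell line, fixed after treatment · Compound dosing – one dose, 6.5 µM compound · Times – compound with oleate, overnight · Measured by – Image-based BODIPY and DAPI two-channel analysis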
GRIN3A LBD mod = modulates the human NR3A ligand-binding domain; Tm shift relative to glycine control, % at 25 µM; NR3A LBD differential scanning fluorimetry, Tm shift; 0% = protein alone, 100% = glycine-bound protein; 340,000 compounds, 2.5% hits;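 active means melting temperature shift of at least 10% of the positive control shift, at one fixed dose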
GC-B act = GC-B (human) receptor activation | activation, % at 10 µM | HEK293-GC-B cells, CNP EC30, cGMP TR-FRET; 0% at EC30 CNP, 100% saturating CNP | P20594 | 370,000 compounds, 0.11% hits;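 active means activation at 10 µM reaching about 35% in either raw or pattern-adjusted values, limit read from the data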
Starred values were filed as active, the others as inactive; . = not tested or not shown. Shown are actives, neighbours in structure and some others; about 3% of the full set was active somewhere.

SMILES	aDG glyco up	GASC-1 inh	NPR1 activator	Hep lipid drop	GRIN3A LBD mod	GC-B act
O=[N+]([O-])c1ccc2nc(NN=Cc3ccc(O)cc3)sc2c1	0	.	0	.	23*	-11
COc1ccc(C(=O)Nc2ccc(OC)c([N+](=O)[O-])c2)cc1Br	1	-1	15	-2	30*	10
CSc1ccccc1OCc1cc(C(=O)NCCN2CCCc3ccccc32)no1	0	5	16	16	12*	-8
CC(=O)NC(c1ccccc1)c1nc(-c2csc3ccccc23)cs1 (stereo not drawn)	1	.	-5	.	.	-5
CN[C@H]1C[C@H]2c3[nH]c4cccc(-c5ccccc5)c4c3CCN2C[C@H]1[C@H](C)O	.	.	0	.	.	-5
Cc1ccc2nc(-c3ccc(NC(=O)CSc4nnc(-c5cc(-c6ccc(F)cc6)n[nH]5)n4N)cc3)sc2c1	.	.	6	.	.	-7
COc1ccc(CCC(=O)OCC(=O)c2ccc(C)cc2)cc1	0	0	3	9	56*	-1
CCCCn1cnc2c(c1=O)c1nc3ccccc3nc1n2Cc1ccc2c(c1)OCO2	0	5	52*	0	-2	52*
O=C(Cc1cccc2ccccc12)N1CCCc2ccccc21	0	58*	-9	.	3	-5
CC(C)=CCc1c2c(c3occ(-c4ccc(O)cc4)c(=O)c3c1O)C=CC(C)(C)O2	0	168	-15	25	25*	-10
CC(=O)Nc1cc(-c2cccc(C(=O)NCCN(C)C)c2)cn2c(-c3ccc(C(C)=O)cc3)cnc12	0	.	-3	.	.	-4
COc1ccc(C(=O)NCCN2C(=O)C3C4C=CC(C4)C3C2=O)cc1OC (stereo not drawn)	.	.	-2	.	.	1
FC(F)(F)c1cc(Cc2nc3ccccc3n2C(CCc2ccccc2)c2nc3ccccc3[nH]2)cc(C(F)(F)F)c1 (stereo not drawn)	0	.	-22	.	.	-21
O=C(Nc1ccc(F)c(Cl)c1)c1nsc(Cl)c1Cl	0	-4	-8	-2	15*	-3
O=C(CSc1ncc(-c2ccc(F)cc2)[nH]1)Nc1cccc(O)c1	0	8	1	-3	16*	-12
CCn1c2ccccc2c2cc(NC(=O)COC(=O)c3cc(F)cc(F)c3)ccc21	.	.	-4	.	.	1
CC(=O)CC[C@@H]1CC[C@]2(CCCN(S(=O)(=O)C3CCCCC3)C2)O1	.	.	5	.	.	1
CCOc1ccc(NC(=O)c2ccc(NC(=S)NC3CCCCC3)cc2)cc1	0	2	1	-7	28*	1
Fc1ccccc1N=C1NN=C(c2ccccc2)CS1	0	4	3	13	13*	1
COc1cccc(N=C2NC(=O)/C(=C/c3cc([N+](=O)[O-])ccc3O)S2)c1	0	4	7	-26	-7	-3
c1ccc(Nc2nnc(-c3cccc4ccccc34)o2)cc1	0	-1	-2	-19	15*	-3
COCCNC(=O)CSc1ccc(-c2nc3ccccc3[nH]2)cn1	0	-6	-1	-12	-1	-6
CCn1c(O)c(/C=C2\C=Nc3ccccc32)sc1=Nc1ccccc1	0	7	.	.	12*	.
CN(CC(=O)Nc1ccc(Cl)cc1)c1ccc(S(=O)(=O)N2CCCCC2)cc1[N+](=O)[O-]	1	3	-4	-14	11*	2
O=C(N/N=C/c1cccc(O)c1)c1ccc(NC(=O)C2CCCCC2)cc1	0	-4	-2	4	10*	5
COc1ccc(C(=O)N/N=C/c2ccc(OC)c(OS(=O)(=O)c3ccccc3)c2)cc1	1	-3	0	-20	13*	4
COC(=O)C1=C(C)N(C)C(=NCc2cc(OC)c(OC)c(OC)c2)NC1c1cccc(Cl)c1 (stereo not drawn)	.	.	-4	.	.	-4
